Measurements published in ChEMBL document CHEMBL1156731, “Antifungal activity of synthetic di(hetero)arylamines based on the benzo[b]thiophene moiety” (2008).
Values after ≈ are worked out from the molar mass of the structure shown. Active and inactive are the calls of the source. The calls are words filed in the database; no cut-off is given here.

Tests used:
Pichia kudriavzevii = assay: Antifungal activity against Candida krusei ATCC 6258 after 48 hrs by broth macrodilution method; type: functional; details: ATCC 6258, 48 h
Summary of the method: (§1)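 Yeasts grown 1 day on SDA at 37 °C, subcultured, suspended in saline and diluted in MOPS-buffered RPMI 1640 (pH 7.0) to 1-2 × 10^3 CFU/mL. Broth macrodilution per CLSI M27-A2, twofold dilutions 200-0.8 µg/mL (DMSO ≤2% final), aerobic, 37 °C, 48 h. MIC = 80% turbidity reduction vs drug-free control; MFC from SDA subculture at 37 °C. Three independent experiments in duplicate.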

Candida tropicalis = assay: Antifungal activity against Candida tropicalis ATCC 13803 after 48 hrs by broth macrodilution method; type: functional; details: ATCC 13803, 48 h; summary of the method: as §1
Candida albicans [1] = assay: Antifungal activity against Candida albicans D5 after 48 hrs by broth macrodilution method; type: functional; summary of the method: as §1
Nakaseomyces glabratus = assay: Antifungal activity against Candida glabrata D10R after 48 hrs by broth macrodilution method; type: functional
Summary of the method: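 Broth macrodilution per CLSI M27-A2 (minor modifications). Inoculum 1-2 × 10^3 CFU/mL in RPMI 1640 with L-glutamine, MOPS-buffered 0.165 M, pH 7.0. Twofold dilutions 200-0.8 µg/mL from DMSO stock (final DMSO ≤2%). Aerobic, 37 °C, 48 h. MIC = lowest concentration giving 80% turbidity reduction versus drug-free control. Three independent experiments in duplicate.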

Epidermophyton floccosum = assay: Antifungal activity against Epidermophyton floccosum FF9 after 5 days by broth macrodilution method; type: functional; details: 120 h
Summary of the method: (§2)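 Dermatophytes grown 5 days on SDA at 30 °C, subcultured. Conidial suspensions in saline were adjusted in MOPS-buffered RPMI 1640 (pH 7.0) to 1-2 × 10^4 CFU/mL. Macrodilution adapted from CLSI M38-A with 200-0.8 µg/mL twofold dilutions (DMSO ≤2%), incubated at 30 °C for 5 days. MIC at 80% turbidity reduction vs control; MFC by SDA subculture at 30 °C. Triplicate experiments in duplicate.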

Trichophyton rubrum = assay: Antifungal activity against Trichophyton rubrum FF5 after 5 days by broth macrodilution method; type: functional; details: 120 h; summary of the method: as §2
[2] = tested on: Trichophyton mentagrophytes; assay: Antifungal activity against Trichophyton mentagrophytes FF7 after 5 days by broth macrodilution method; type: functional; details: 120 h; summary of the method: as §2
Microsporum canis = assay: Antifungal activity against Microsporum canis FF1 after 5 days by broth macrodilution method; type: functional; details: 120 h; summary of the method: as §2
Nannizzia gypsea = assay: Antifungal activity against Microsporum gypseum FF3 after 5 days by broth macrodilution method; type: functional; details: 120 h; summary of the method: as §2
Aspergillus flavus = assay: Antifungal activity against Aspergillus flavus F44 after 3 days by broth macrodilution method; type: functional; details: 72 h
Summary of the method: (§3)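 Aspergillus inoculum from 3-day SDA subcultures at 30 °C; conidial suspension in 0.85% saline, diluted in RPMI 1640 (L-glutamine, no bicarbonate, 0.165 M MOPS, pH 7.0) to 1-2 × 10^4 CFU/mL. Twofold dilutions 200-0.8 µg/mL from DMSO stock (final DMSO ≤2%); macrodilution per CLSI M38-A, 30 °C, 3 days. MIC = lowest concentration giving 80% turbidity reduction vs drug-free control; MFC by subculture on SDA. Three independent experiments in duplicate.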

Aspergillus fumigatus [3] = assay: Antifungal activity against Aspergillus fumigatus ATCC 46645 after 3 days by broth macrodilution method; type: functional; details: ATCC 46645, 72 h; summary of the method: as §3
Aspergillus niger = assay: Antifungal activity against Aspergillus niger ATCC 16404 after 3 days by broth macrodilution method; type: functional; details: ATCC 16404, 72 h; summary of the method: as §3
Candida albicans [4] = assay: Antifungal activity against Candida albicans ATCC 10231 after 48 hrs by broth macrodilution method; type: functional; details: ATCC 10231, 48 h; summary of the method: as §1
Candida albicans [5] = assay: Inhibition of germ tube formation in Candida albicans ATCC 10231 after 3 hrs by hemocytometer; type: functional, organism-based
Summary of the method: (§4)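 Overnight SDA cultures (37 °C) were suspended in NYP medium (N-acetylglucosamine 10^-3 mol/L, YNB 3.35 g/L, proline 10^-3 mol/L, NaCl 4.5 g/L, pH 6.7) at (1.0 ± 0.2) × 10^6 CFU/mL. Compound added at 1/2, 1/4 and 1/8 MIC (1% DMSO final), 3 h at 37 °C. 100 cells counted by hemocytometer; germ tube at least blastospore diameter, pseudohyphae excluded. Mean ± SD, three experiments.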

Candida albicans [6] = assay: Inhibition of germ tube formation in Candida albicans D5 after 3 hrs by hemocytometer; type: functional, organism-based; summary of the method: as §4
Candida albicans [7] = assay: Inhibition of germ tube formation in Candida albicans M1 after 3 hrs by hemocytometer; type: functional, organism-based; summary of the method: as §4
Candida albicans [8] = assay: Antifungal activity against Candida albicans ATCC 10231 assessed as red fluorescence stained with FUN1 by flow cytometry; type: functional
Summary of the method: (§5)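 Overnight SDA cells suspended in RPMI 1640 at (2.0 ± 0.2) × 10^6 CFU/mL. Twofold dilutions 256 to one µg/mL applied at 35 °C, humid, no agitation, 2, 4 and 24 h. Washed; FUN-1 0.5 µM in PBS/2% glucose (20 min, 35 °C, FL2) or PI 1 µg/mL with 0.125% deoxycholate (~10 min, room temperature, FL3). ≥7500 events; marker included ≤5% of drug-free control cells.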

Aspergillus fumigatus [9] = assay: Antifungal activity against Aspergillus fumigatus ATCC 46645 assessed as red fluorescence stained with FUN1 by flow cytometry; type: functional, organism-based
Summary of the method: (§6)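 Conidia from 4–7-day SDA cultures suspended in water with 0.01% Tween 80 at (2.0 ± 0.2) × 10^6 CFU/mL. Exposed to twofold dilutions 256 to one µg/mL at 35 °C, water bath with agitation, 3, 4 and 24 h. FUN-1 0.5 µM (20 min, 35 °C, FL2) or PI 1 µg/mL (1 h, 35 °C, FL3); ≥7500 events; positive-cell marker set at ≤5% of drug-free controls.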

Candida albicans [10] = assay: Antifungal activity against Candida albicans ATCC 10231 assessed as red fluorescence stained with PI by flow cytometry; type: functional; summary of the method: as §5
Aspergillus fumigatus [11] = assay: Antifungal activity against Aspergillus fumigatus ATCC 46645 assessed as red fluorescence stained with PI by flow cytometry; type: functional; summary of the method: as §6

| SMILES | MFC (Pichia kudriavzevii) | MIC (Pichia kudriavzevii) | MFC (Candida tropicalis) | MIC (Candida tropicalis) | MFC (Candida albicans [1]) | MIC (Candida albicans [1]) | MFC (Nakaseomyces glabratus) | MIC (Nakaseomyces glabratus) | MFC (Epidermophyton floccosum) | MIC (Epidermophyton floccosum) | MFC (Trichophyton rubrum) | MIC (Trichophyton rubrum) | MFC [2] | MIC [2] | MFC (Aspergillus flavus) | MIC (Aspergillus flavus) | MFC (Aspergillus fumigatus [3]) | MIC (Aspergillus fumigatus [3]) | MFC (Aspergillus niger) | MIC (Aspergillus niger) | further results |
| --- | --- | --- | --- | --- | --- | --- | --- | --- | --- | --- | --- | --- | --- | --- | --- | --- | --- | --- | --- | --- | --- |
| CCOC(=O)c1sc2ccccc2c1Nc1ccc(OC)cc1 | > 200 µg/mL | > 200 µg/mL | > 200 µg/mL | > 200 µg/mL | > 200 µg/mL | > 200 µg/mL | > 200 µg/mL | > 200 µg/mL | > 200 µg/mL | > 200 µg/mL | > 200 µg/mL | > 200 µg/mL | > 200 µg/mL | > 200 µg/mL | > 200 µg/mL | > 200 µg/mL | > 200 µg/mL | > 200 µg/mL | > 200 µg/mL | > 200 µg/mL | MFC (Microsporum canis): > 200 µg/mL; MIC (Microsporum canis): > 200 µg/mL; MFC (Nannizzia gypsea): > 200 µg/mL; MIC (Nannizzia gypsea): > 200 µg/mL; MFC (Candida albicans [4]): > 200 µg/mL; MIC (Candida albicans [4]): > 200 µg/mL |
| CCOC(=O)c1sc2ccccc2c1Nc1cccnc1 | > 200 µg/mL | > 200 µg/mL | > 200 µg/mL | > 200 µg/mL | > 200 µg/mL | > 200 µg/mL | > 200 µg/mL | > 200 µg/mL | > 50 µg/mL | 6.25 µg/mL (≈ 20.9 µM) | > 50 µg/mL | 3.13 µg/mL (≈ 10.5 µM) | > 50 µg/mL | 3.13 µg/mL (≈ 10.5 µM) | > 200 µg/mL | > 200 µg/mL | > 200 µg/mL | > 200 µg/mL | > 200 µg/mL | > 200 µg/mL | MFC (Microsporum canis): > 50 µg/mL; MIC (Microsporum canis): 3.13 µg/mL (≈ 10.5 µM); MFC (Nannizzia gypsea): > 50 µg/mL; MIC (Nannizzia gypsea): 6.25 µg/mL (≈ 20.9 µM); MFC (Candida albicans [4]): > 200 µg/mL; MIC (Candida albicans [4]): > 200 µg/mL |
| CCOC(=O)c1sc2ccccc2c1Nc1ccc(O)cc1O | > 50 µg/mL | 25 µg/mL (≈ 75.9 µM) | > 50 µg/mL | 50 µg/mL (≈ 152 µM) | > 50 µg/mL | 25 µg/mL (≈ 75.9 µM) | > 50 µg/mL | 25 µg/mL (≈ 75.9 µM) | 12.5 µg/mL (≈ 38 µM) | 6.25 µg/mL (≈ 19 µM) | 25 µg/mL (≈ 75.9 µM) | 12.5 µg/mL (≈ 38 µM) | 25 µg/mL (≈ 75.9 µM) | 12.5 µg/mL (≈ 38 µM) | > 100 µg/mL | > 100 µg/mL | > 100 µg/mL | > 100 µg/mL | > 100 µg/mL | > 100 µg/mL | MFC (Microsporum canis): 12.5 µg/mL (≈ 38 µM); MIC (Microsporum canis): 12.5 µg/mL (≈ 38 µM); MFC (Nannizzia gypsea): 25 µg/mL (≈ 75.9 µM); MIC (Nannizzia gypsea): 12.5 µg/mL (≈ 38 µM); Activity (Candida albicans [5]): Active; Activity (Candida albicans [6]): Active; Activity (Candida albicans [7]): Active; MFC (Candida albicans [4]): > 200 µg/mL; MIC (Candida albicans [4]): 25 µg/mL (≈ 75.9 µM) |
| C[C@@H]1[C@H](O)[C@@H](C)/C=C/C=C/C=C/C=C/C=C/C=C/C=C/[C@H](O[C@@H]2O[C@H](C)[C@@H](O)[C@H](N)[C@@H]2O)C[C@@H]2O[C@](O)(C[C@@H](O)C[C@@H](O)[C@H](O)CC[C@@H](O)C[C@@H](O)CC(=O)O[C@H]1C)C[C@H](O)[C@H]2C(=O)O [AMPHOTERICIN B] | – | – | – | – | – | – | – | – | – | – | – | – | – | – | 8 µg/mL (≈ 8.66 µM) | 2 µg/mL (≈ 2.16 µM) | 4 µg/mL (≈ 4.33 µM) | 2 µg/mL (≈ 2.16 µM) | 4 µg/mL (≈ 4.33 µM) | 1 µg/mL (≈ 1.08 µM) | Activity (Candida albicans [8]): 60%; Activity (Aspergillus fumigatus [9]): Active; Activity (Candida albicans [10]): 40%; Activity (Aspergillus fumigatus [11]): 40% |
| c1cncc(Nc2csc3ccccc23)c1 | > 100 µg/mL | 100 µg/mL (≈ 442 µM) | > 100 µg/mL | 100 µg/mL (≈ 442 µM) | > 50 µg/mL | 50 µg/mL (≈ 221 µM) | > 50 µg/mL | 50 µg/mL (≈ 221 µM) | > 12.5 µg/mL | 12.5 µg/mL (≈ 55.2 µM) | 12.5 µg/mL (≈ 55.2 µM) | 3.13 µg/mL (≈ 13.8 µM) | > 12.5 µg/mL | 12.5 µg/mL (≈ 55.2 µM) | 100 µg/mL (≈ 442 µM) | 50 µg/mL (≈ 221 µM) | > 50 µg/mL | 25 µg/mL (≈ 110 µM) | > 100 µg/mL | 50 µg/mL (≈ 221 µM) | MFC (Microsporum canis): > 12.5 µg/mL; MIC (Microsporum canis): 12.5 µg/mL (≈ 55.2 µM); MFC (Nannizzia gypsea): > 12.5 µg/mL; MIC (Nannizzia gypsea): 12.5 µg/mL (≈ 55.2 µM); Activity (Candida albicans [5]): Active; Activity (Candida albicans [6]): Active; Activity (Candida albicans [7]): Active; Activity (Candida albicans [8]): 60%; Activity (Aspergillus fumigatus [9]): Active; Activity (Candida albicans [10]): 40%; Activity (Aspergillus fumigatus [11]): 40%; MFC (Candida albicans [4]): 100 µg/mL (≈ 442 µM); MIC (Candida albicans [4]): 50 µg/mL (≈ 221 µM) |
